Efflux pump mplx: inhibitors of Candida efflux pumps in yeast, primary screen, S. cerevisiae, Nile Red, multiplex. inhibition, % at 10 µM. 0.44% of 330,000 active. AID 485275, 2010. S. cerevisiae Candida pump triplex;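 active = plate passing quality check with inhibition over a set limit, or well fluorescence over plate mean plus 4 SD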;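 also: Nile Red retained in pooled yeast measured as flow cytometry median fluorescence; 0% = buffer negative control and 100% = Enniatin B positive control; higher means more Nile Red kept so more efflux inhibition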
Cneo AK release: Cryptococcus neoformans cell lysis inducers, primary screen, AK release luminescence, single concentration. C. neoformans lysis, adenylate kinase release luminescence, 4 h; normalised: neutral wells 0, clomiphene wells 100. lysis activity, % at 15 µM. 0.2% of 360,000 active. AID 651654, 2012;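 active = mean lysis activity across replicates of at least 80%, whatever share of replicates individually reach that level; inactive = mean lysis activity below 80%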
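Assay system: Cryptococcus neoformans yeast cells / Dosing: single-point compound dose / Timing: 4 h at 37 °C static, read 1 h later / Measured by: luminescence of released adenylate kinase using an AK detection reagent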
Statin myotox sup: suppressors of statin myotoxicity in C2C12 myotubes, primary screen, cell-based, single point, plate reader; rescue of ATP level, % at 7.49 µM; C2C12 myotubes + simvastatin, ATP luminescence, 48 h; scaled: DMSO 0, geranylgeraniol control 100; 0.78% of 330,000 active;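 active = mean ATP rescue above about 67%, or every replicate alone reaching that limit, limit read from the data, passing the limit was not always enough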;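 also: myotubes were challenged with 10 µM simvastatin during compound exposure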
SUMO Mot1 rescue: yeast Mot1-301 growth rescue at high temperature, primary screen, SUMOylation pathway inhibitor project, S. cerevisiae, ATP luminescence, 38.5C; S. cerevisiae Mot1-301 growth rescue; percent above DMSO median, 100 means doubled; growth rescue, % at 18.8 µM; 1% of 320,000 active;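 active = every valid replicate shows activation above 250% relative to neutral control wells; inactive = the rest, any valid replicate at or below 250%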;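 also: OY570 slx delta 5 strain wells were the positive control but not used for scaling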
Active calls of the source: *. Compounds with a hit are over-represented: about 1.8% of the library has one in this group of screens.

What do the screens show for `COc1ccc(CN(C)C[C@H]2Oc3ccc(NS(=O)(=O)c4ccccc4)cc3CC(=O)N([C@@H](C)CO)C[C@@H]2C)cc1`?
Cneo AK release: 1; Statin myotox sup: 66*

What do the screens show for `C[C@@H](O)C#Cc1ccc([C@@H]2[C@H](CO)N3CCCCN(CC4CC4)C[C@@H]23)cc1`?
Cneo AK release: 103*; Statin myotox sup: 14

What do the screens show for `C#CC(=O)N(c1cccc(OC)c1)C(C(=O)NC1CCCC1)c1cccs1` (stereo not given)?
Efflux pump mplx: 0; Cneo AK release: 2; Statin myotox sup: -501; SUMO Mot1 rescue: 331*

What do the screens show for `Cc1nc(C(=O)N2CCCC(Nc3ccc(C)c(C)c3)C2)cs1` (stereo not given)?
Efflux pump mplx: 0; Cneo AK release: -2; Statin myotox sup: -16; SUMO Mot1 rescue: 0

How did C[C@@H]1CN([C@@H](C)CO)C(=O)c2cc(C#CCc3ccccc3)cnc2O[C@@H]1CN(C)C(=O)C1CCCCC1 do in these assays?
Cneo AK release: 2; Statin myotox sup: -5

What do the screens show for `CCCN(C)C[C@H]1OCCCC[C@@H](C)Oc2ccc(NC(=O)NC(C)C)cc2C(=O)N([C@@H](C)CO)C[C@H]1C`?
Cneo AK release: 92*

What do the screens show for `Cc1noc(C)c1S(=O)(=O)N(C)C[C@@H]1OCCCC[C@@H](C)Oc2ccc(NC(=O)CCCCCC(=O)Nc3ccccc3N)cc2C(=O)N([C@H](C)CO)C[C@@H]1C`?
Cneo AK release: 108*

How did Cc1nc2ncnn2c(N2CCN(C(c3ccccc3)c3ccccc3)CC2)c1C do in these assays?
Efflux pump mplx: 0; Cneo AK release: 1; Statin myotox sup: 79*; SUMO Mot1 rescue: 33

What do the screens show for `COc1ccc(NC(=O)COc2ccccc2)c(OC)c1`?
Efflux pump mplx: 0; Cneo AK release: 1; Statin myotox sup: 98*; SUMO Mot1 rescue: 725

Results for C/C=C/c1ccc2c(c1)O[C@@H](CN(C)C(=O)NC1CCCCC1)[C@H](C)CN([C@@H](C)CO)S2(=O)=O ?
Cneo AK release: 13; Statin myotox sup: -46

What do the screens show for `O=C1CC(N(CCc2ccccc2)C(=S)Nc2ccccc2)C(=O)N1c1ccccc1` (stereo not given)?
Efflux pump mplx: 0; SUMO Mot1 rescue: -16

What do the screens show for `CCOc1ccc(S(=O)(=O)N2CCCC2)c2ccccc12`?
Cneo AK release: -2; Statin myotox sup: 4

How did CCC(C)(NC(=O)c1ccc(=O)[nH]c1)C(=O)NC1CCCC1 (stereo not given) do in these assays?
Efflux pump mplx: 0; Cneo AK release: 0; Statin myotox sup: 92*; SUMO Mot1 rescue: -10

Results for CC(=O)CCc1c[nH]c2c(C(=O)O)cccc12 ?
Efflux pump mplx: 0; Cneo AK release: 0; Statin myotox sup: 104*; SUMO Mot1 rescue: 173

How did C=CCOc1ccc(CNn2nnnc2N)cc1 do in these assays?
Efflux pump mplx: 0; Cneo AK release: 0; SUMO Mot1 rescue: 249

What do the screens show for `COc1cccc(-n2nnnc2SCC(=O)NCCc2ccccc2)c1`?
Efflux pump mplx: 0; Cneo AK release: -2; Statin myotox sup: 102*; SUMO Mot1 rescue: -1

Results for C/C=C/c1ccc2c(c1)O[C@@H](CN(C)C(=O)NC1CCCCC1)[C@@H](C)CN([C@@H](C)CO)S2(=O)=O ?
Cneo AK release: 5; Statin myotox sup: 111*

How did COCCOCCn1c(CCCO)nc2ccccc21 do in these assays?
Efflux pump mplx: 0; Cneo AK release: -4; Statin myotox sup: 82*; SUMO Mot1 rescue: 2

What do the screens show for `CCCCCCCCCCCCCCCC[N+](C)(C)CC`?
Efflux pump mplx: 1.8*; Cneo AK release: 2; Statin myotox sup: -107; SUMO Mot1 rescue: 48

Results for CO[C@H]1CN(C)C(=O)c2cc(NC(=O)C3CC3)ccc2OC[C@@H](C)N(Cc2cncnc2)C[C@H]1C ?
Cneo AK release: 84*; Statin myotox sup: -1

What do the screens show for `O=C(COC(=O)c1cccs1)NCc1ccco1`?
Efflux pump mplx: 0; Cneo AK release: -1; Statin myotox sup: 131*; SUMO Mot1 rescue: -12

Results for O=C(NNc1ccccc1)c1ccccc1 ?
Cneo AK release: 4; Statin myotox sup: 3

Results for c1ccc(NCc2cccnc2)cc1 ?
Efflux pump mplx: 0; Cneo AK release: 2; Statin myotox sup: -5; SUMO Mot1 rescue: 292*

Screens: PubChem BioAssay, several laboratories
